Test results taken from ChEMBL document CHEMBL2163257 (J Med Chem, 2012).
Active and inactive are the calls of the source. The rule behind the calls is not given here.

Columns and labels:
[1] = biological target: T1, Histamine H2 receptor (Homo sapiens, UniProt P25021); assay: Intrinsic agonist activity at human H2R-Gsalphas expressed in Sf9 cells by steady state GTPase activity assay relative to histamine; type: functional
Method in brief: (§1)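 Steady-state GTPase assay with Sf9 membranes (5–20 µg protein) expressing hH2R- or gpH2R-Gsαs, in 50 mM Tris-HCl pH 7.4. Mix: 1.0 mM MgCl2, 100 µM EDTA, 100 nM GTP, 100 µM AppNHp, 5 mM creatine phosphate, creatine kinase, 0.2% BSA, ligand 0.1 nM–10 µM. After 2 min at 25 °C, [γ-32P]GTP or [γ-33P]GTP was added and reacted 20 min at 25 °C. Charcoal stop; released Pi counted. Emax referenced to histamine (1.0). Two to six experiments, duplicate.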

[2] = biological target: Histamine H2 receptor (Cavia porcellus) (UniProt P47747); assay: Intrinsic agonist activity at guinea pig H2R-Gsalphas expressed in Sf9 cells by steady state GTPase activity assay relative to histamine; type: functional; method in brief: as §1
[3] = biological target: T2, Histamine H4 receptor (Homo sapiens, UniProt Q9H3N8); assay: Agonist activity at human H4R-RGS19 Galphai2 Gbeta1gamma2 expressed in Sf9 cells at 0.1 nM to 1 mM by steady state GTPase activity assay; type: functional
Method in brief: (§2)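 Sf9 membranes coexpressing hH4R-RGS19 with Gαi2 and Gβ1γ2 were assayed for GTP hydrolysis with 5.0 mM MgCl2 and 100 mM NaCl (final), 100 nM GTP, 50 mM Tris-HCl pH 7.4. Ligands spanned 0.1 nM–1 mM. Preincubation was 2 min, then 20 min at 25 °C with [γ-32P]GTP or [γ-33P]GTP. Charcoal quench; Pi counted. Sigmoidal nonlinear regression; efficacy relative to histamine.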

[4] = biological target: Histamine H3 receptor (Homo sapiens, UniProt Q9Y5N1); assay: Agonist activity at human H3R-Galphai2-Gbeta1gamma2-RGS4 expressed in Sf9 cells 0.1 nM to 1 mM by steady state GTPase activity assay; type: functional
[5] = biological target: Histamine H2 receptor (Cavia porcellus) (UniProt P47747); assay: Intrinsic agonist activity at H2R in spontaneously beating guinea pig right atrium assessed as increase in heart rate relative to histamine; type: functional, tissue-based; details: Cardiac atrium
Method in brief: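 Isolated spontaneously beating guinea pig right atrium. Ligand stocks (10 mM) and dilutions were made in fresh bath fluid. Tissue was washed for 30 min and equilibrated for 15 min. […] Emax is relative to maximal histamine heart-rate increase. Three to five experiments.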

[6] = Agonist activity at human H2R-C17Y-A271D Gsalphas mutant containing human H2 receptor E2 loop expressed in Sf9 cells by steady state GTPase activity assay; type: functional
Method in brief: (§3)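 Mutant H2R-Gsαs fusion proteins in Sf9 membranes were tested by steady-state GTPase hydrolysis: 1.0 mM MgCl2, 100 nM GTP, AppNHp/creatine phosphate regeneration, pH 7.4 Tris, 20 min at 25 °C with [γ-32P/33P]GTP, charcoal separation of Pi.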

[7] = Agonist activity at guinea pig H2R hE2 loop Gsalphas mutant containing human H2 receptor E2 loop expressed in Sf9 cells by steady state GTPase activity assay; type: functional; details: Cavia porcellus; method in brief: as §3
[8] = biological target: T2, Histamine H4 receptor; assay: Agonist activity at human H4R-RGS19 Galphai2 Gbeta1gamma2 expressed in Sf9 cells by steady state GTPase activity assay relative to histamine; type: functional; method in brief: as §2
[9] = biological target: T1, Histamine H2 receptor; assay: Agonist activity at human H2R-Gsalphas expressed in Sf9 cells at 0.1 nM to 10 uM by steady state GTPase activity assay
[10] = biological target: Histamine H2 receptor (Cavia porcellus, UniProt P47747); assay: Agonist activity at guinea pig H2R-Gsalphas expressed in Sf9 cells at 0.1 nM to 10 uM by steady state GTPase activity assay; type: functional
Method in brief: as §1, with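 “counted.” for “counted. Emax referenced to histamine (1.0).”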

[11] = biological target: T1, Histamine H2 receptor; assay: Potency index, ratio of pEC50 for compound to pEC50 for histamine at human H2R-Gsalphas expressed in Sf9 cells at 0.1 nM to 10 uM by steady state GTPase activity assay
Method in brief: (§4)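 Sf9 membranes expressing human or guinea pig H2R-Gsαs fusion protein, 1.0 mM MgCl2, ATP, 100 nM GTP, AppNHp, creatine phosphate/kinase, BSA, Tris pH 7.4. Agonists 0.1 nM–10 μM, [γ-32P/33P]GTP hydrolysis 20 min at 25 °C, Pi counted. Curves fit by sigmoidal nonlinear regression. Potency given relative to histamine (set to 1.0). Two to six independent experiments in duplicate.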

[12] = Selectivity index, ratio of EC50 for human H2R-Gsalphas to EC50 for guinea pig H2R-Gsalphas by steady state GTPase activity assay
[13] = biological target: Histamine H2 receptor (Cavia porcellus) (UniProt P47747); assay: Potency index, ratio of pEC50 for compound to pEC50 for histamine at guinea pig H2R-Gsalphas expressed in Sf9 cells at 0.1 nM to 10 uM by steady state GTPase activity assay; method in brief: as §4
[14] = biological target: Histamine H1 receptor (Homo sapiens) (UniProt P35367); assay: Antagonist activity at human H1R-RGS4 expressed in Sf9 cells by steady state GTPase activity assay; type: functional
Method in brief: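 Sf9 membranes (5–20 μg protein) co-expressing human H1R with RGS4. Reaction with 1.0 mM MgCl2, 100 μM ATP, 100 nM GTP, AppNHp, creatine phosphate/kinase, 0.2% BSA, 50 mM Tris-HCl pH 7.4. Histamine 100 nM with test ligand 10 nM–1 mM. [γ-32P/33P]GTP added, 20 min at 25 °C. Charcoal stop, released Pi counted. pKB from sigmoidal nonlinear fits.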

[15] = biological target: Histamine H2 receptor (Cavia porcellus) (UniProt P47747); assay: Agonist activity at H2R in spontaneously beating guinea pig right atrium assessed as increase in heart rate in presence of 100 uM H2R antagonist cimetidine; type: functional, tissue-based; details: Cardiac atrium

T2 sequence (Q9H3N8 whole entry): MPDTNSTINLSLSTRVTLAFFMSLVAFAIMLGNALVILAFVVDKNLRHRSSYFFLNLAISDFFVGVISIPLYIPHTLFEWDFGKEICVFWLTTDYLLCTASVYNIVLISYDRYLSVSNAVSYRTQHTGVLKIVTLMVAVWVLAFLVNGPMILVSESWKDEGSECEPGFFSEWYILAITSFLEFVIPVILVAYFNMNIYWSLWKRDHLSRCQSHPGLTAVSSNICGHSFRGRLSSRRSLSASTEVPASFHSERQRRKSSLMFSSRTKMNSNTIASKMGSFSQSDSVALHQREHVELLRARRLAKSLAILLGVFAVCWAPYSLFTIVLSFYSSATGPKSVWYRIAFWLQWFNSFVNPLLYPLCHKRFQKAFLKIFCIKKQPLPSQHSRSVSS
Chain of Histamine H2 receptor (Cavia porcellus) (P47747 whole entry): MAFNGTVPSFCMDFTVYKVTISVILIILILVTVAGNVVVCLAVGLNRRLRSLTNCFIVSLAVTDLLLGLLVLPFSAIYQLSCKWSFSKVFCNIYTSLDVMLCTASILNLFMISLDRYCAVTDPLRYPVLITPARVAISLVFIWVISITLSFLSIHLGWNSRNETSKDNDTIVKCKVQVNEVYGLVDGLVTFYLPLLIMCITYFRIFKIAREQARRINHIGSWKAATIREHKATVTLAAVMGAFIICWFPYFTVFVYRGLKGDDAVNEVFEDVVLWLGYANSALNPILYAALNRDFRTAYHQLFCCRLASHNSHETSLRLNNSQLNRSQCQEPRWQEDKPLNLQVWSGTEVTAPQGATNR
T1 sequence (P25021 whole entry): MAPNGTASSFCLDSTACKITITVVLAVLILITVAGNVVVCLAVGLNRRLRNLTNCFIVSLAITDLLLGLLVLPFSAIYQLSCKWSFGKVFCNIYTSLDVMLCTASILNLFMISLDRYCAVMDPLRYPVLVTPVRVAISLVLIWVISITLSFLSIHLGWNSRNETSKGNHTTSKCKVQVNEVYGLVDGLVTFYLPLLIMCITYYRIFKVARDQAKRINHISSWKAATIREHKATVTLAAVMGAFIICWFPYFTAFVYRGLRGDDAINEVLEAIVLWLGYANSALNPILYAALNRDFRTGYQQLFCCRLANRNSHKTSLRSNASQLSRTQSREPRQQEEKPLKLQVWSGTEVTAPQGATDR
Chain of Histamine H3 receptor (Q9Y5N1 whole entry): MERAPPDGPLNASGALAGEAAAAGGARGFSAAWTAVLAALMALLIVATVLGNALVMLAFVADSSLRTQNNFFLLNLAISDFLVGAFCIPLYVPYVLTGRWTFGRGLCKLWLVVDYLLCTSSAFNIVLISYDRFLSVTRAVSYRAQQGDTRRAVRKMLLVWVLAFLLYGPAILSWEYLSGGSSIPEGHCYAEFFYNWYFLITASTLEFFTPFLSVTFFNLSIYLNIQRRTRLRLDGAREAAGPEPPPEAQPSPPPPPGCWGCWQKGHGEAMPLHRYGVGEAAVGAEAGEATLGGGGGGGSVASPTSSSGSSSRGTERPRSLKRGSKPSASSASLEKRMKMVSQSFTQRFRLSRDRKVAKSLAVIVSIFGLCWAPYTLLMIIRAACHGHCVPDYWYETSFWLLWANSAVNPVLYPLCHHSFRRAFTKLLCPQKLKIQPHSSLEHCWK
Chain of Histamine H2 receptor (Cavia porcellus, UniProt P47747) (P47747 whole entry): as the sequence (P47747 whole entry) above
Chain of Histamine H1 receptor (Homo sapiens) (P35367 whole entry): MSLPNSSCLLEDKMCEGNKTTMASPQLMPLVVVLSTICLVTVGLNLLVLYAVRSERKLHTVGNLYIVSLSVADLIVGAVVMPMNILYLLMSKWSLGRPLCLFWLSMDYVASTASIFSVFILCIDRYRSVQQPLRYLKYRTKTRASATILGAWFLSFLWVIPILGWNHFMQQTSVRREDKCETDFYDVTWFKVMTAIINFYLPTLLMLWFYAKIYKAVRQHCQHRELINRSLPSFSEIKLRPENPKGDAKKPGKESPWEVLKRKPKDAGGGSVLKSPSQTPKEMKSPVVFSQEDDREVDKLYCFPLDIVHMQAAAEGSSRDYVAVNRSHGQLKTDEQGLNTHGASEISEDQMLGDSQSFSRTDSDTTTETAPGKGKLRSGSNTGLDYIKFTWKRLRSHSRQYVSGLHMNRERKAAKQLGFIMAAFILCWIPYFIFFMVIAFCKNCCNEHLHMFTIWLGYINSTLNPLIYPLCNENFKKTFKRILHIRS

Compound	Intrinsic activity [1]	Intrinsic activity [2]	Intrinsic activity [5]	Activity [6]	Activity [7]	further results
N/C(=N\C(=O)CCCCCCCCCCCCCCC(=O)/N=C(\N)NCCCc1c[nH]cn1)NCCCc1c[nH]cn1	0.29	0.85	–	–	–	EC50 [3]: 339 nM; EC50 [4]: > 1000 nM
Cc1nc(N)sc1CCCN/C(N)=N/C(=O)CCCCCCCC(=O)/N=C(\N)NCCCc1sc(N)nc1C	0.48	0.9	0.71	–	–	–
N/C(=N\C(=O)CCCCCCCCC(=O)/N=C(\N)NCCCc1c[nH]cn1)NCCCc1c[nH]cn1	0.81	0.98	0.91	Active	Active	EC50 [3]: 8.51 nM; EC50 [4]: 1.78 nM; Intrinsic activity [8]: 0.44
NC(=NCCCc1nnc[nH]1)NC(=O)CCCCCCCCC(=O)NC(N)=NCCCc1nnc[nH]1	–	–	–	–	–	EC50 [9]: 151 nM
N/C(=N\C(=O)CCCCCCCCC(=O)/N=C(\N)NCCCc1cnc(N)s1)NCCCc1cnc(N)s1	0.75	0.94	–	Active	Active	–
Cc1nc(N)sc1CCCNC(=N)NC(=O)CCCCCCCCC(=O)NC(=N)NCCCc1sc(N)nc1C	–	–	–	–	–	EC50 ([10]; read-out: EC50): 0.39 nM
N/C(=N\C(=O)CCCCCCC(=O)/N=C(\N)NCCCc1c[nH]cn1)NCCCc1c[nH]cn1	0.77	1.18	–	–	–	EC50 ([10]; read-out: pEC50 (converted)): 3.24 nM; Ratio [11]: 22.4; EC50 [9]: 56.2 nM; Ratio EC50 [12]: 17.4; Ratio [13]: 372; EC50 [3]: 41.7 nM; EC50 [4]: 4.17 nM; pKb [14]: 6.7; Intrinsic activity [8]: 0.51
Cc1nc(N)sc1CCCN/C(N)=N/C(=O)CCCCCCC(=O)/N=C(\N)NCCCc1sc(N)nc1C	0.62	0.81	0.64	Active	Active	–
Cc1nc(N)sc1CCCN/C(N)=N/C(=O)CCCCCCCCCCCCCCCCCCCCC(=O)/N=C(\N)NCCCc1sc(N)nc1C	–	0.58	0.62	–	–	–
Cc1nc(N)sc1CCCN/C(N)=N/C(=O)CCc1ccccc1	0.79	0.76	–	–	–	–
Cc1nc(N)sc1CCCN/C(N)=N/C(=O)CCCCCCCCC(=O)/N=C(\N)NCCCc1c[nH]cn1	0.76	1.01	–	Active	Active	EC50 [3]: 8.51 nM; EC50 [4]: 2.88 nM; Intrinsic activity [8]: 0.52
N/C(=N\C(=O)CCCCCCCCC(=O)/N=C(\N)NCCCc1ncn[nH]1)NCCCc1ncn[nH]1	0.49	0.95	–	–	–	–
N/C(=N\C(=O)CCCCC(=O)/N=C(\N)NCCCc1c[nH]cn1)NCCCc1c[nH]cn1	0.68	1	–	–	–	EC50 [3]: 79.4 nM; EC50 [4]: > 10000 nM; Intrinsic activity [8]: 0.42
Cc1nc(N)sc1CCCN/C(N)=N/C(=O)CCCCCCCCC(=O)/N=C(\N)NCCCc1cnc(N)s1	0.75	0.89	–	Active	Active	–
Cc1nc(N)sc1CCCN/C(N)=N/C(=O)CCCCCCCCCCCCCCC(=O)/N=C(\N)NCCCc1sc(N)nc1C	0.12	0.51	0.53	Active	Active	–
N/C(=N\C(=O)CCCCCCC(=O)/N=C(\N)NCCCc1cnc(N)s1)NCCCc1cnc(N)s1	0.79	1	–	Active	Active	–
N/C(=N\C(=O)CCCCCCCCCCCCCCCCCCCCC(=O)/N=C(\N)NCCCc1cnc(N)s1)NCCCc1cnc(N)s1	–	0.36	–	–	–	–
Cc1nc(N)sc1CCCN/C(N)=N/C(=O)CCCCCCCCCCC(=O)/N=C(\N)NCCCc1sc(N)nc1C	0.46	0.66	0.46	–	–	–
N/C(=N\C(=O)CCCCCCCCCCCCCCC(=O)/N=C(\N)NCCCc1cnc(N)s1)NCCCc1cnc(N)s1	0.14	0.59	–	–	–	–
N/C(=N\C(=O)CCCCCCCCCCCCCCCCCCCCC(=O)/N=C(\N)NCCCc1c[nH]cn1)NCCCc1c[nH]cn1	–	0.19	–	–	–	–
Cc1nc(N)sc1CCN [AMTHAMINE]	0.91	1.04	0.95	–	–	–
N=C(NCCCc1cnc[nH]1)NC(=O)CCCCCCCCCCCCCCCCCCCCC(=O)NC(N)=NCCCc1cnc[nH]1	–	–	–	–	–	EC50 [3]: > 1000 nM; EC50 [4]: 447 nM
Cc1nc(N)sc1CCCN/C(N)=N/C(=O)CCCCCCCCC(=O)/N=C(\N)NCCCc1sc(N)nc1C	0.53	0.79	0.62	Active	Active	–
Cc1nc(N)sc1CCCN/C(N)=N/C(=O)CCCCC(=O)/N=C(\N)NCCCc1sc(N)nc1C	0.68	0.9	0.88	–	–	%max [15]: 46%
